This is an account of results in ChEMBL document CHEMBL2086336, “Small molecule suppression of carbapenem resistance in NDM-1 producing Klebsiella pneumoniae” (ACS Med Chem Lett, 2012).

Series [1] has as its system Klebsiella pneumoniae. The experiment in a line: Antibacterial activity against Klebsiella pneumoniae BAA 2146 expressing NDM-1 after 16 hrs by broth microdilution technique. It is filed as functional. Conditions: BAA 2146, 16 h. A digest of the protocol:
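MIC of the 2-AI compound alone, determined by modified broth microdilution in cation-adjusted Mueller Hinton broth (CAMHB).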
(Broth dilution looks for growth in wells or tubes with falling amounts of substance.)

The subject of series [2] is Klebsiella pneumoniae. As to the kind of experiment: Potentiation of meropenem antibacterial activity against Klebsiella pneumoniae BAA 2146 expressing NDM-1 assessed as reduction in meropenem MIC at 50 uM after 16 hrs by broth microdilution technique. It is filed as functional, organism-based. A digest of the protocol:
(§1)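 Modified broth microdilution: imipenem or meropenem MIC measured in CAMHB supplemented with a fixed concentration of the 2-AI compound. Fold reduction is taken against the carbapenem MIC without compound.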

The subject of series [3] is Klebsiella pneumoniae. As to the kind of experiment: Potentiation of imipenem antibacterial activity against Klebsiella pneumoniae BAA 2146 expressing NDM-1 assessed as reduction in imipenem MIC at 50 uM after 16 hrs by broth microdilution technique. Type of series: functional. A digest of the protocol: as §1
The subject of series [4] is Klebsiella pneumoniae. The experiment in a line: Potentiation of meropenem antibacterial activity against Klebsiella pneumoniae BAA 2146 expressing NDM-1 assessed as reduction in meropenem MIC at 30 uM after 16 hrs by broth microdilution technique. It is filed as functional. Put shortly: as §1
Series [5] has as its system Klebsiella pneumoniae. As to the kind of experiment: Antibacterial activity against Klebsiella pneumoniae BAA 2146 expressing NDM-1 assessed as intact to permeabilized cell membrane ratio at 30 uM after 1 hr by SYTO9/PI-based fluorimetry relative to control. Type of series: functional. Put shortly: (§2)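 Membrane damage was measured by Baclight assay after 1 h exposure of the NDM-1 strain to compound. The intact/permeabilized membrane ratio is expressed as % of DMSO-only treated control bacteria.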

For series [6], the system named is Klebsiella pneumoniae. The experiment in a line: Potentiation of imipenem antibacterial activity against Klebsiella pneumoniae BAA 2146 expressing NDM-1 assessed as reduction in imipenem MIC at 30 uM after 16 hrs by broth microdilution technique. It is filed as functional. Put shortly:
as §1

A short description of series [7]: Hemolytic activity against defibrinated sheep blood at 30 uM after 1 hr by UV-spectrophotometry relative to control. Type of series: ADME, tissue-based, Ovis aries. Conditions: read-out: Activity. Put shortly:
(§3)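 Hemolysis was tested on mechanically defibrinated sheep blood. Lysis is expressed relative to a positive control. HD₅₀ is the concentration lysing 50% of cells versus that control.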

Series [8] deals with Klebsiella pneumoniae. The experiment in a line: Potentiation of cefotaxime antibacterial activity against Klebsiella pneumoniae ATCC 700603 expressing extended spectrum beta-lactamase assessed as reduction in cefotaxime MIC at 30 uM after 16 hrs by broth microdilution technique. It is filed as functional. A digest of the protocol: (§4)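 Modified broth microdilution in cation-adjusted Mueller Hinton broth. The adjuvant's own MIC is measured first in CAMHB. Antibiotic MICs (imipenem/meropenem, or cefotaxime for the ESBL strain) are then determined in CAMHB supplemented with the 2-aminoimidazole at a fixed concentration of ≤30% of its own MIC. Reduction is reported as fold change versus the antibiotic MIC without adjuvant.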

In series [9] the test system is Klebsiella pneumoniae. The experiment in a line: Potentiation of imipenem antibacterial activity against Klebsiella pneumoniae BAA 2146 expressing NDM-1 assessed as increase in log reduction in CFU of imipenem at 30 uM at 4 to 16 hrs relative to control. Type of series: functional, organism-based. Put shortly: (§5)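 Time-kill: cultures grown in CAMHB with imipenem (2–32 μg/mL) with or without 30 μM compound. Bacteria were plated at time points up to 16 h and viable CFU enumerated. Log reduction in CFU/mL is relative to untreated control; ≥2 log₁₀ drop versus antibiotic alone counted as synergy.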

The test system of series [10] is Klebsiella pneumoniae. As to the kind of experiment: Potentiation of imipenem antibacterial activity against Klebsiella pneumoniae BAA 2146 expressing NDM-1 assessed as reduction in imipenem MIC at 40 uM after 16 hrs by broth microdilution technique. It is filed as functional.
Series [11] deals with Klebsiella pneumoniae. As to the kind of experiment: Potentiation of imipenem antibacterial activity against Klebsiella pneumoniae BAA 1705 expressing KPC-2 assessed as reduction in imipenem MIC at 30 uM after 16 hrs by broth microdilution technique. Type of series: functional. A digest of the protocol:
as §4

Series [12] relates to Klebsiella pneumoniae. The experiment in a line: Antibacterial activity against Klebsiella pneumoniae BAA 2146 expressing NDM-1 assessed as reduction in CFU at 30 uM after 16 hrs relative to control. It is filed as functional, organism-based. Put shortly:
as §5

Series [13] in a line: Hemolytic activity against defibrinated sheep blood after 1 hr by UV-spectrophotometry. It is filed as ADME, tissue-based, Ovis aries. Conditions: read-out: HD50. Put shortly:
as §3

Series [14] has as its system Klebsiella pneumoniae. The experiment in a line: Potentiation of imipenem antibacterial activity against Klebsiella pneumoniae BAA 2146 expressing NDM-1 assessed as decreased regrowth at 30 uM at 4 to 16 hrs relative to control. Type of series: functional, organism-based. Put shortly:
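Time-kill: K. pneumoniae BAA-2146 (NDM-1) grown in CAMHB with imipenem (2, 8 or 32 μg/mL in figure; 16 and 4 μg/mL also reported) with or without additive at 30 μM. Viable CFU counted by plating at time points up to 16 h; log reduction in CFU/mL versus untreated control. Synergy defined as ≥2 log10 CFU decrease versus antibiotic alone.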

In series [15] the test system is Klebsiella pneumoniae. The experiment in a line: Potentiation of carbapenem antibacterial activity against Klebsiella pneumoniae BAA 2146 expressing NDM-1 assessed as reduction in carbapenem MIC at 50 uM after 16 hrs by broth microdilution technique. It is filed as functional. Put shortly: as §4
The subject of series [16] is Klebsiella pneumoniae. The experiment in a line: Antibacterial activity against Klebsiella pneumoniae BAA 2146 expressing NDM-1 assessed as intact to permeabilized cell membrane ratio at 50 uM after 1 hr by SYTO9/PI-based fluorimetry relative to control. It is filed as functional. Put shortly: as §2

The source made the active and inactive calls.

Usually MIC stands for the lowest concentration that inhibits growth of the organism. A high value points to a less susceptible organism.

As to `CCCCCCc1ccc(-c2nc(N)[nH]c2-c2ccc3ccccc3c2)cc1.Cl`, in the series on Klebsiella pneumoniae [1], the MIC was above 200 µM. Besides, the result in the series with Klebsiella pneumoniae [2] and in the series with Klebsiella pneumoniae [3] was inactive.

On to `CC(C)(C)c1ccc(-c2c[nH]c(N)n2)cc1.Cl`, for which the MIC with Klebsiella pneumoniae [1] came out at 200 µM.

`CCCCCCc1ccc(-c2nc(N)[nH]c2CC(C)C)cc1.Cl` came in with an MIC in the series on Klebsiella pneumoniae [1] of 200 µM. Moreover, the outcome in the series with Klebsiella pneumoniae [2] and with Klebsiella pneumoniae [3] was inactive.

Take `CCCCCCc1ccc(-c2nc(N)[nH]c2CCCCCC)cc1.Cl`: in the series on Klebsiella pneumoniae [1], the MIC is above 200 µM. The “fold change (FC)” value in the series with Klebsiella pneumoniae [4] worked out at 2. Further, the Activity in the series with Klebsiella pneumoniae [5] stood at 8.13%. In the series on Klebsiella pneumoniae [6] (50 uM, in the assay text read “at 50 uM” for “at 30 uM”), the result was inactive.

The compound `CCCCCCc1ccc(-c2nc(N)[nH]c2C)cc1.Cl` yielded an MIC against Klebsiella pneumoniae [1] of 100 µM. The “fold change (FC)” value with Klebsiella pneumoniae [4] and in the series on Klebsiella pneumoniae [6] was 8 throughout.

Regarding `Cl.Nc1nc(-c2ccc(-c3ccccc3)cc2)c[nH]1`, the MIC against Klebsiella pneumoniae [1] is above 200 µM.

Take `CCCCCCc1ccc(-c2nc(N)[nH]c2CCC)cc1.Cl`: it took 100 µM to inhibit growth in the series on Klebsiella pneumoniae [1] (MIC).

In turn, `CCCCCCc1ccc(-c2c[nH]c(N)n2)cc1.Cl` had an MIC in the series with Klebsiella pneumoniae [1] of 100 µM. In addition, the hemolysis at 1 h, 30 µM in series [7] turned out to be 2.5%. The “fold change (FC)” value worked out at 256 in the series on Klebsiella pneumoniae [3]; 8 in the series on Klebsiella pneumoniae [8]; 16 in the series on Klebsiella pneumoniae [4]; 16 in the series on Klebsiella pneumoniae [6]; 64 with Klebsiella pneumoniae [10]; 16 in the series on Klebsiella pneumoniae [11]. Also, the result in the series on Klebsiella pneumoniae [9] and with Klebsiella pneumoniae [14] was Active. For the same compound, in the series on Klebsiella pneumoniae [5], the Activity is 8.5%. The outcome in the series with Klebsiella pneumoniae [12] was inactive. Further, in series [13], the HC50 at 1 h was above 500 µM.

In the series with Klebsiella pneumoniae [1], `CCCCCCc1ccc(-c2nc(N)[nH]c2-c2ccccc2)cc1.Cl` returned an MIC above 200 µM. The outcome in the series with Klebsiella pneumoniae [2] and in the series on Klebsiella pneumoniae [3] was inactive.

Consider `CCCCCc1ccc(-c2c[nH]c(N)n2)cc1.Cl`, for which the MIC in the series on Klebsiella pneumoniae [1] worked out at 100 µM.

The compound `CCCCCCc1ccc(-c2nc(N)[nH]c2Cc2ccccc2)cc1.Cl` showed an MIC against Klebsiella pneumoniae [1] above 200 µM. Further, the result with Klebsiella pneumoniae [2] and in the series with Klebsiella pneumoniae [3] was inactive.

As for `CCCCc1ccc(-c2c[nH]c(N)n2)cc1.Cl`, in the series on Klebsiella pneumoniae [1], the MIC was 200 µM.

In the series with Klebsiella pneumoniae [1], `CCCCCCCc1ccc(-c2c[nH]c(N)n2)cc1.Cl` had an MIC of 200 µM. The “fold change (FC)” value in the series on Klebsiella pneumoniae [15] is 2. Besides, the Activity with Klebsiella pneumoniae [16] is listed as 21.2%.
